In series [1] the test system is Candida albicans. Put plainly: Antifungal activity against Candida albicans ATCC 18804 after 24 hrs. In kind it is functional. Particulars: ATCC 18804, 24 h. Put shortly: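 Mid-log C. albicans (subcultured 2 h in YEPD after 20 h aerobic growth at 30°C), washed and resuspended at 10^6 cells/ml in 10 mM phosphate buffer pH 7.4. Exposed to peptides for 2 h at 30°C, then diluted, plated on YEPD agar and incubated 24 h at 30°C. MFC = concentration giving no viable colonies. Averages of three independent experiments in duplicate.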

The test system of series [2] is Candida albicans. Put plainly: Fungicidal activity against Candida albicans ATCC 18804 at MFC pretreated with 50 uM carbonyl cyanide m-chlorophenylhydrazone for 2 hrs at 30 deg C. It counts as functional, organism-based. Put shortly: (§1)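 Mid-log cells at 10^6/ml in phosphate buffer were preincubated 2 h at 30°C with shaking with 5 mM sodium azide or 50 µM CCCP. Peptides were then added at MFC for 2 h at 30°C. Cells plated on YEPD agar for 24 h and colonies counted as percent killing. Three independent experiments in duplicate.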

Series [3] concerns Candida albicans. Put plainly: Fungicidal activity against Candida albicans ATCC 18804 at MFC pretreated with 5 mM sodium azide for 2 hrs at 30 deg C. In kind it is functional, organism-based. Put shortly:
as §1

The subject of series [4] is Candida albicans. Put plainly: Fungicidal activity against Candida albicans ATCC 18804 at MFC in presence of 25 mM NaCl. It counts as functional, organism-based. Summed up: (§2)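 Mid-log cells at 10^6/ml in 10 mM phosphate buffer pH 7.4 containing added NaCl (25 or 100 mM), CaCl2 (0.5 or 5 mM) or MgCl2 (0.5 or 25 mM). Peptides at the stated multiple of MFC, 2 h at 30°C. Aliquots diluted and plated on YEPD agar for 24 h. Colonies counted and percent killing calculated. Three independent experiments in duplicate.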

For series [5], the system named is Candida albicans. Put plainly: Fungicidal activity against Candida albicans ATCC 18804 at MFC in presence of 100 mM NaCl. In kind it is functional, organism-based. Summed up:
as §2

Series [6] relates to Candida albicans. Put plainly: Fungicidal activity against Candida albicans ATCC 18804 at MFC in presence of 5 mM CaCl2. In kind it is functional, organism-based. Summed up: as §2
The subject of series [7] is Candida albicans. As to the kind of experiment: Fungicidal activity against Candida albicans ATCC 18804 at MFC in presence of 0.5 mM MgCl2. In kind it is functional, organism-based. Put shortly:
as §2

Series [8] concerns Candida albicans. Put plainly: Fungicidal activity against Candida albicans ATCC 18804 assessed as […] killing rate at 2 times MFC in presence of 100 mM NaCl. In kind it is functional. Put shortly:
as §2

Series [9] concerns Candida albicans. Put plainly: Fungicidal activity against Candida albicans ATCC 18804 at MFC in presence of 0.5 mM Ca2+. It counts as functional, organism-based. Summed up: as §2
The test system of series [10] is Candida albicans. As to the kind of experiment: Fungicidal activity against Candida albicans ATCC 18804 at MFC in presence of 0.5 mM Mg2+. In kind it is functional, organism-based. Summed up:
as §2

Series [11] can be described thus: Toxicity in human Erythrocyte assessed as hemolysis upto 75 uM. It counts as cell-based. Put shortly:
(§3)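 Human erythrocytes from heparinized blood, washed three times in 5 mM HEPES pH 7.4 with 150 mM NaCl. 10^7 cells/ml incubated with a range of peptide concentrations for 30 min at 37°C with gentle mixing. Supernatant absorbance read at 540 nm. 0.1% Triton X-100 lysis taken as maximum.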

Series [12] can be described thus: Toxicity in human Erythrocyte assessed as hemolysis at 100 uM. Particulars: erythrocytes, read-out: Activity. In kind it is cell-based. Summed up:
as §3

Series [13] can be described thus: Drug localization in membranes of Candida albicans ATCC 18804 at 50% MFC by confocal microscopy. It counts as ADME. Put shortly: (§4)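 C. albicans treated 15 min at 30°C with N-terminally carboxyfluorescein-labelled peptides at 50% MFC plus 4 µg/ml propidium iodide. Untreated cells served as control. Examined by confocal microscopy using 488- and 543-nm laser lines, 63× water objective and 1 airy unit optical sections.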

Series [14] concerns Candida albicans. Put plainly: Induction of membrane damage in Candida albicans ATCC 18804 at 50% MFC by propidium iodide staining. In kind it is functional, organism-based. Summed up: as §4
Series [15] concerns Candida albicans. Put plainly: Drug uptake in Candida albicans ATCC 18804 assessed as cellular localization at MFC50 by confocal fluorescence microscopy. It counts as ADME, organism-based. As to conditions: in vivo. Summed up: as §4
Series [16] relates to Candida albicans. Put plainly: Induction of membrane damage in Candida albicans ATCC 18804 by Sytox green dye influx assay. In kind it is functional, organism-based. Put shortly: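 Mid-log cells (10^7 CFU/ml) washed and resuspended in phosphate buffer with 1 µM Sytox green at 30°C. Once basal fluorescence was constant, peptide was added and the fluorescence increase recorded at excitation 488 nm and emission 540 nm.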

The subject of series [17] is Candida albicans. As to the kind of experiment: Fungicidal activity against Candida albicans ATCC 18804 at MFC in presence of 25 mM MgCl2. It counts as functional, organism-based. Summed up:
as §2

Structures are written as SMILES. In brackets after ≈: the same amount, converted by molar mass. Activity calls are given as the source filed them. Where a SMILES comes first, the peptide text is derived from it. Bridges are numbered along the chain shown (N, C = ends).

The MFC is the smallest concentration meeting the test's criterion for killing the fungus. With `CC[C@H](C)[C@@H]1NC(=O)[C@H](CCCCN)NC(=O)[C@H]([C@@H](C)O)NC(=O)[C@H](Cc2ccccc2)NC(=O)[C@H]([C@@H](C)CC)NC(=O)[C@@H]2CCCN2C(=O)[C@@H]2CSSC[C@@H](C(=O)N[C@@H](CCCCN)C(=O)O)NC(=O)[C@@H]3CSSC[C@H](NC(=O)[C@H](CC(N)=O)NC(=O)[C@H](Cc4ccc(O)cc4)NC(=O)[C@H](Cc4cnc[nH]4)NC(=O)[C@@H](N)CC(=O)O)C(=O)N[C@@H](C(C)C)C(=O)N[C@@H](CO)C(=O)N[C@@H](CO)C(=O)NCC(=O)NCC(=O)N[C@@H](CCC(N)=O)C(=O)N[C@@H](CSSC[C@H](NC(=O)[C@H]([C@@H](C)O)NC(=O)CNC(=O)[C@H](CCC(N)=O)NC1=O)C(=O)N[C@@H](Cc1ccc(O)cc1)C(=O)N[C@@H](CCCNC(=N)N)C(=O)NCC(=O)N[C@@H](CCCCN)C(=O)N[C@@H](C)C(=O)N[C@@H](CCCCN)C(=O)N3)C(=O)N[C@@H](CC(C)C)C(=O)N[C@@H](Cc1ccc(O)cc1)C(=O)N[C@@H](CO)C(=O)N[C@@H](C)C(=O)N2` (H-DHYNCVSSGGQCLYSACPIFTKIQGTCYRGKAKCCK-OH; disulfide 5-34, 12-27, 17-35), in the series on Candida albicans [1], the minimal fungicidal concentration (MFC) turned out to be 7 µM (≈ 27.5 µg/mL). The “fungicidal activity (active/not active)” value in the series on Candida albicans [2] was “inactive”. The inhibition result in the series on Candida albicans [3], in the series with Candida albicans [4], in the series on Candida albicans [5] and with Candida albicans [6] was “inactive” each time. In addition, the inhibition entry in the series on Candida albicans [7] was “Active”. Further, the “inhibition (percent killing)” value in the series with Candida albicans [8] was 50%.

With `CC[C@H](C)[C@@H]1NC(=O)[C@H](CCC(N)=O)NC(=O)[C@H](CCCCN)NC(=O)[C@H](Cc2ccc(O)cc2)NC(=O)[C@H](CCCNC(=N)N)NC(=O)[C@H](CCCNC(=N)N)NC(=O)[C@@H]2CCCN2C(=O)[C@@H](NC(=O)[C@@H](N)Cc2ccccc2)CSSC[C@@H](C(=O)N[C@@H](CCCCN)C(=O)O)NC(=O)[C@H](CCCCN)NC(=O)[C@H]([C@@H](C)O)NC(=O)CNC(=O)[C@@H]2CCCN2C(=O)[C@H](CC(C)C)NC(=O)CNC(=O)[C@H]([C@@H](C)O)NC(=O)CNC1=O` (H-FCPRRYKQIGTGLPGTKCK-OH; disulfide 2-18), the MFC against Candida albicans [1] was 18 µM (≈ 38.7 µg/mL). The “fungicidal activity (active/not active)” value in the series on Candida albicans [2] is “Active”. In addition, the inhibition result with Candida albicans [3], in the series with Candida albicans [4], with Candida albicans [9], in the series on Candida albicans [10] and in the series on Candida albicans [7] was “Active” throughout. The inhibition entry in the series with Candida albicans [5] and with Candida albicans [6] was “inactive” in each case. Besides, in series [11], the Activity entry is recorded as “Non-toxic”. In addition, in series [12], the hemolysis at 100 µM stood at 15%. In addition, the Drug uptake entry (in series [13]; in the series with Candida albicans [15]) was “Active” throughout. Further, the result with Candida albicans [14] and in the series with Candida albicans [16] was Active. Further, the “inhibition (percent killing)” value in the series with Candida albicans [8] worked out at 50%.

Take `CC[C@H](C)[C@@H]1NC(=O)[C@H](CCC(N)=O)NC(=O)[C@H](CCC(=O)O)NC(=O)[C@H](CCC(=O)O)NC(=O)[C@H](CCCCN)NC(=O)[C@@H]2CCCN2C(=O)[C@H](CC(C)C)NC(=O)[C@@H](NC(=O)[C@@H](N)CO)CSSC[C@@H](C(=O)N[C@@H](CCCNC(=N)N)C(=O)N[C@@H](CCCNC(=N)N)C(=O)N[C@@H](CCCCN)C(=O)N[C@@H](CCCCN)C(=O)O)NC(=O)[C@H](CCCCN)NC(=O)[C@H](CCCNC(=N)N)NC(=O)CNC(=O)[C@H](CCCNC(=N)N)NC(=O)[C@H]([C@@H](C)O)NC(=O)[C@H](CO)NC(=O)[C@H](CCCCN)NC(=O)CNC1=O` (H-SCLPKEEQIGKSTRGRKCRRKK-OH; disulfide 2-18): in the series on Candida albicans [1], the MFC stood at 16 µM (≈ 41.4 µg/mL). For the same compound, in the series with Candida albicans [2], the “fungicidal activity (active/not active)” value was “Active”. In addition, the inhibition result in the series with Candida albicans [3], in the series with Candida albicans [4], with Candida albicans [9], with Candida albicans [10] and in the series on Candida albicans [17] was “Active” each time. In addition, the inhibition entry in the series on Candida albicans [5] was “inactive”. The Activity result in [11] is reported as “Non-toxic”. Moreover, the hemolysis at 100 µM in [12] came to 15%. For the same compound, the Drug uptake entry (in [13]; in the series with Candida albicans [15]) was “Active” in each case. Besides, the result in the series with Candida albicans [14] and in the series on Candida albicans [16] was Active. The “inhibition (percent killing)” value in the series with Candida albicans [8] came to 50%.

`CC[C@H](C)[C@@H]1NC(=O)[C@H](CCCCN)NC(=O)[C@H]([C@@H](C)O)NC(=O)[C@H](Cc2ccccc2)NC(=O)[C@H]([C@@H](C)CC)NC(=O)[C@@H]2CCCN2C(=O)[C@@H](NC(=O)[C@H](C)N)CSSC[C@@H](C(=O)N[C@@H](CCCCN)C(=O)O)NC(=O)[C@H](CCCCN)NC(=O)[C@H](C)NC(=O)[C@H](CCCCN)NC(=O)CNC(=O)[C@H](CCCNC(=N)N)NC(=O)[C@H](Cc2ccc(O)cc2)NC(=O)[C@H]([C@@H](C)O)NC(=O)CNC(=O)[C@H](CCC(N)=O)NC1=O` (H-ACPIFTKIQGTYRGKAKCK-OH; disulfide 2-18) came in with an MFC in the series with Candida albicans [1] of 18 µM (≈ 38 µg/mL). In addition, the “fungicidal activity (active/not active)” value in the series with Candida albicans [2] was “Active”. Further, the inhibition entry with Candida albicans [3], in the series on Candida albicans [4], with Candida albicans [9], in the series with Candida albicans [10] and in the series with Candida albicans [7] was “Active” in each case. In addition, the inhibition result in the series on Candida albicans [5] and in the series on Candida albicans [6] was “inactive” throughout. For the same compound, in series [11], the Activity result was “Non-toxic”. Moreover, in series [12], the hemolysis at 100 µM turned out to be 15%. Besides, the Drug uptake result (in [13]; in the series with Candida albicans [15]) was “Active” throughout. The result in the series with Candida albicans [14] and in the series on Candida albicans [16] was Active. In addition, the “inhibition (percent killing)” value with Candida albicans [8] came to 50%.

The values are drawn from ChEMBL document CHEMBL1671640, “Antifungal activities of human beta-defensins HBD-1 to HBD-3 and their C-terminal analogs Phd1 to Phd3” (Antimicrob Agents Chemother, 2009).
